Data published in ChEMBL document CHEMBL4196176, “Structure-Based Design of MptpB Inhibitors That Reduce Multidrug-Resistant Mycobacterium tuberculosis Survival and Infection Burden in Vivo” (J Med Chem, 2018).

How the values were obtained:
[1] = molecular target: T1, Phosphotyrosine protein phosphatase (Mycobacterium tuberculosis, UniProt A0A045ISB3); experiment: Inhibition of Mycobacterium tuberculosis H37Rv His-tagged ptpB expressed in Escherichia coli BL21(DE3) using pNPP as substrate preincubated for 15 mins followed by substrate addition and measured after 15 mins
T1 sequence (A0A045ISB3 whole entry): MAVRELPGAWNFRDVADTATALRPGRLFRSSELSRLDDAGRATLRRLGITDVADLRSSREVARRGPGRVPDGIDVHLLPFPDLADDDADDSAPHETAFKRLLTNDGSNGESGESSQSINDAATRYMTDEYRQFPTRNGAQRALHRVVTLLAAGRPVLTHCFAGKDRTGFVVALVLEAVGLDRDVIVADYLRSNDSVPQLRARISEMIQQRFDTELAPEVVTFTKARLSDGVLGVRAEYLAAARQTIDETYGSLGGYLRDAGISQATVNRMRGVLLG

[2] = tested on: J774.A1; experiment: Cytotoxicity against mouse J774A.1 cells assessed as reduction in cell viability at 50 to 150 uM after 24 hrs by MTT assay; assay type: cell-based; details: j774.a1, 24 h
How it was run: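 MTT viability assay in J774A.1 cells seeded at 6 × 10^3/well and adhered overnight. Inhibitor in DMSO or DMSO only added for 24 h. MTT (5 mg/mL in PBS) added for 4 h, formazan dissolved in DMSO with Sorensen's glycine buffer, absorbance read at 570 nm.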

[3] = molecular target: T2, Tyrosine-protein phosphatase non-receptor type 1 (Homo sapiens, UniProt P18031); experiment: Inhibition of human PTP1B using pNPP as substrate preincubated for 15 mins followed by substrate addition and measured after 15 mins
T2 sequence (P18031 whole entry): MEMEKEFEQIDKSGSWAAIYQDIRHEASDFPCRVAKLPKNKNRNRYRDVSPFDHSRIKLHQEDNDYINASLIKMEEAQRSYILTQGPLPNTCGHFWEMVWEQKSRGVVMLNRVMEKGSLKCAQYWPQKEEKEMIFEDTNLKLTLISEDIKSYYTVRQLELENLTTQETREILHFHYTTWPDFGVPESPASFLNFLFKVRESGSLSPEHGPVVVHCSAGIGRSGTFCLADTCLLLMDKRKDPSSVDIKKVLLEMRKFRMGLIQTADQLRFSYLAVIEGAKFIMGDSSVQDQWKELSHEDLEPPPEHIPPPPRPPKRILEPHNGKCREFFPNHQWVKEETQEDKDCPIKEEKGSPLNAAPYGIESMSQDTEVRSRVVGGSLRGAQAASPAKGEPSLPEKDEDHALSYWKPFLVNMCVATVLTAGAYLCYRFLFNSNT

[4] = Inhibition of Mycobacterium tuberculosis H37Rv His-tagged ptpA expressed in Escherichia coli BL21(DE3) using pNPP as substrate preincubated for 15 mins followed by substrate addition and measured after 15 mins
How it was run: (§1)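 His-tagged MptpA/MptpB expressed in E. coli BL21(DE3); VHR and hPTP1B purified as GST fusions with the tag cleaved. 0.5 μg protein in Tris/BisTris/acetate buffer (pH 7 MptpB, 6.5 MptpA, 6 hPTP1B, 5 VHR) with compound at 0–250 μM, 15 min at room temperature. pNPP added to 0.35 mM for 15 min, quenched with NaOH, read at 405 nm against a pNP curve. No-enzyme blanks.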

[5] = molecular target: Dual specificity protein phosphatase 3 (Homo sapiens, UniProt P51452); experiment: Inhibition of human VHR using pNPP as substrate preincubated for 15 mins followed by substrate addition and measured after 15 mins; how it was run: as §1
[6] = tested on: Cavia porcellus; experiment: Cmax in Dunkin Hartley guinea pig at 2.5 mg/kg, ip after 0.5 hrs post dose; assay type: ADME, organism-based; set-up: dose 2.5 mg/kg, route intraperitoneal; details: in vivo
[7] = tested on: Cavia porcellus; experiment: Half life in Dunkin Hartley guinea pig at 5 mg/kg, po; assay type: ADME, organism-based; details: in vivo, BLD = below limit of detection
[8] = tested on: Cavia porcellus; experiment: Oral bioavailability in Dunkin Hartley guinea pig at 5 mg/kg; assay type: ADME, organism-based; details: in vivo
[9] = tested on: Cavia porcellus; experiment: AUCinfinity in Dunkin Hartley guinea pig at 5 mg/kg, po; assay type: ADME, organism-based; set-up: dose 5 mg/kg, time infinity, route oral; details: in vivo, BLD = below limit of detection
[10] = tested on: Cavia porcellus; experiment: Half life in Dunkin Hartley guinea pig at 2.5 mg/kg, ip; assay type: ADME, organism-based; details: in vivo
[11] = tested on: Cavia porcellus; experiment: AUCinfinity in Dunkin Hartley guinea pig at 2.5 mg/kg, ip; assay type: ADME, organism-based; set-up: dose 2.5 mg/kg, time infinity, route intraperitoneal; details: in vivo
[12] = tested on: Cavia porcellus; experiment: Cmax in Dunkin Hartley guinea pig at 5 mg/kg, po after 0.25 hrs post dose; assay type: ADME, organism-based; set-up: dose 5 mg/kg, route oral; details: in vivo, BLD = below limit of detection
[13] = tested on: Cavia porcellus; experiment: Half life in Dunkin Hartley guinea pig at 1.25 mg/kg, ip; assay type: ADME, organism-based; details: in vivo
[14] = tested on: Cavia porcellus; experiment: Cmax in Dunkin Hartley guinea pig at 1.25 mg/kg, ip after 0.5 hrs post dose; assay type: ADME, organism-based; set-up: dose 1.25 mg/kg, route intraperitoneal; details: in vivo
[15] = tested on: Cavia porcellus; experiment: Half life in Dunkin Hartley guinea pig at 3.5 mg/kg, po; assay type: ADME, organism-based; details: in vivo, BLD = below limit of detection
[16] = tested on: Cavia porcellus; experiment: AUCinfinity in Dunkin Hartley guinea pig at 3.5 mg/kg, po; assay type: ADME, organism-based; set-up: dose 3.5 mg/kg, route oral, time infinity; details: in vivo, BLD = below limit of detection
[17] = tested on: Cavia porcellus; experiment: AUCinfinity in Dunkin Hartley guinea pig at 1.25 mg/kg, ip; assay type: ADME, organism-based; set-up: dose 1.25 mg/kg, time infinity, route intraperitoneal; details: in vivo
[18] = tested on: Cavia porcellus; experiment: Cmax in Dunkin Hartley guinea pig at 3.5 mg/kg, po after 0.25 hrs post dose; assay type: ADME, organism-based; set-up: dose 3.5 mg/kg, route oral; details: in vivo, BLD = below limit of detection
[19] = tested on: Cavia porcellus; experiment: Oral bioavailability in Dunkin Hartley guinea pig at 3.5 mg/kg; assay type: ADME, organism-based; details: in vivo

Dual specificity protein phosphatase 3, sequence (P51452 whole entry): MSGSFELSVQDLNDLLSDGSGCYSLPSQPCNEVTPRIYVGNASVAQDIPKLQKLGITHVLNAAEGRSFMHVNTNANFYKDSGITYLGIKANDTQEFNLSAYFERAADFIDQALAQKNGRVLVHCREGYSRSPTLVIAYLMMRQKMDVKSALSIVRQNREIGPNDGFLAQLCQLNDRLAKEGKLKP

| Structure (SMILES) | IC50 [1] | Activity [2] | IC50 [3] | IC50 [4] | IC50 [5] | other results |
| --- | --- | --- | --- | --- | --- | --- |
| O=C(O)c1cc(-c2ccccc2)on1 | > 500 µM |  |  |  |  |  |
| COc1cccc(-c2c(C(=O)O)noc2-c2ccccc2)c1 | 38 µM |  |  |  |  |  |
| O=C(O)c1noc(-c2ccccc2)c1-c1cccc(-c2ccc(O)cc2)c1 | 2.8 µM | Non-Toxic | > 100 µM | 74 µM | 54 µM |  |
| O=C(O)c1noc(-c2ccccc2)c1-c1cccc(O)c1 | 85 µM |  |  |  |  |  |
| O=C(O)c1noc(-c2ccccc2)c1-c1cccc(-c2cc(Cl)c(O)c(Cl)c2)c1 |  | Non-Toxic | 127 µM | 33.7 µM | 10.5 µM | Cmax [6]: 3.714 µg/mL; t1/2 [7]: Bld; F [8]: < 4%; AUC [9]: Bld; t1/2 [10]: 0.7 h; AUC [11]: 4.968 µg·h/mL; Cmax [12]: Bld |
| O=C(O)c1noc(-c2ccccc2)c1-c1cccc(-c2cc(Cl)cc(Cl)c2)c1 |  |  | 48 µM | 6.5 µM | 12.3 µM | t1/2 [13]: 1.3 h; Cmax [14]: 0.746 µg/mL; t1/2 [15]: Bld; AUC [16]: Bld; AUC [17]: 1.742 µg·h/mL; Cmax [18]: Bld; F [19]: < 13% |
| O=C(O)c1noc(-c2ccccc2)c1-c1cccc(-c2ccc(O)c(F)c2)c1 | 1.5 µM | Non-Toxic | > 100 µM | 35.3 µM | 40.2 µM |  |
